# Fh CTSL1 inh: blocks F. hepatica cathepsin L1 in PFM18AAP counter-screen; recombinant F. hepatica cathepsin L1, Z-Leu-Arg-MCA fluorescence; inhibition, % at 5.96 µM; hit rate 0.49% among 300,000; AID 1906;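 active = inhibition above the mean of all tested compounds plus 3 SD, set per screening campaign, cut at about 17% in these data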;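 note: 0% = plate median of test compound wells and 100% = 1 µM Z-Phe-Ala-diazomethylketone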
# UBC13 inh: inhibitors of human UBC13 polyubiquitin chain formation; hit rate 0.47% among 330,000; TR-FRET; AID 485273; inhibition, % at 20 µM; P61088; in the data active = inhibition above about 45%, passing the limit was not always enough; inconclusive = no clear call, values can overlap the other calls
# PP5 inh: inhibitors of human protein phosphatase 5 (PP5); purified PP5c, OMFP substrate fluorescence; hit rate 0.18% among 320,000; P53041; inhibition, % at 6.7 µM;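 active = inhibition above the campaign's mean inhibition across all tested compounds plus 3 SD, cut at about 9.5% in these data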;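 note: 0% = DMSO only and 100% = 100 µM cantharidin control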
# PP1 inh: PP1-alpha (human) inhibition in PP5 counter-screen. P62136. purified PP1alpha, OMFP fluorescence. inhibition, % at 6.7 µM. hit rate 0.9% among 320,000. AID 2235;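 active = inhibition above the mean inhibition of all tested compounds plus 3 SD, computed separately for each screening campaign, cut at about 15% in these data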
# UCH37 DUB inh: inhibitors of human deubiquitinating enzyme UCH37 | purified proteasome/UCH37, Ub-AMC cleavage fluorescence | hit rate 0.33% among 330,000 | inhibition, % (no concentration beside the values) | Q9Y5K5;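 active = mean inhibition over replicate wells above about 20%, limit read from the data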;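 note: 0% = compound-free wells with enzyme and 100% = wells lacking proteasome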
#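 Test system – human UCH37 enzyme supplied as purified proteasome complex · Incubation – 30 min preincubation with enzyme, 25 min cleavage at room temperature · Detection – AMC fluorescence from Ub-AMC cleavage, excitation 355 nm, emission 460 nm · Benchmarks – no-proteasome wells (full inhibition) and compound-free wells (no inhibition)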
# PREPL inhibitor: inhibitors of human prolyl oligopeptidase-like enzyme PREPL; inhibition, % at 5.96 µM; recombinant PREPL, fluorescence polarization activity-based probe; Q4J6C6; hit rate 0.68% among 320,000; in the data active = inhibition above about 43%;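 note: 0% = enzyme with DMSO and 100% = wells lacking enzyme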
# Target sequence (Q4J6C6 whole entry, looked up): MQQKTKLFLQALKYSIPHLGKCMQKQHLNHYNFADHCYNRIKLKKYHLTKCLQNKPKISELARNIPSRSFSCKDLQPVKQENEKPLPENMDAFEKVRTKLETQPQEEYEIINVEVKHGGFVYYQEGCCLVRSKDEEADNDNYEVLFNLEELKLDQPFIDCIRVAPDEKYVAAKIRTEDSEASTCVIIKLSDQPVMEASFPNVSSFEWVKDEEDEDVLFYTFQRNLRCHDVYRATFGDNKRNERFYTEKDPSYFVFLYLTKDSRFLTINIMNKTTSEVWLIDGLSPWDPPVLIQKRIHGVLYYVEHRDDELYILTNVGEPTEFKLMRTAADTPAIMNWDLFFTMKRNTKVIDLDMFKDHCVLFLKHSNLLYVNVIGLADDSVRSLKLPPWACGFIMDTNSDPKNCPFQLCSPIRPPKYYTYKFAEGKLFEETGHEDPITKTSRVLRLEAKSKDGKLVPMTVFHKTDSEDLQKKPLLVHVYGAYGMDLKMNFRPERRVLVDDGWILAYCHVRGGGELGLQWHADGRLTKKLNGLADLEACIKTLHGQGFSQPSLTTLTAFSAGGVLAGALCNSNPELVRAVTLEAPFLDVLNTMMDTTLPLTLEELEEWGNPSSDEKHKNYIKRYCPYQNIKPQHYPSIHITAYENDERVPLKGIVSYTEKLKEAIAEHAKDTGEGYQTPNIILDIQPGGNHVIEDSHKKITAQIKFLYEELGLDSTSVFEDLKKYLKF
# Casp3 UBC13 ctr: caspase-3 inhibition (UBC13 counter-screen); Recombinant caspase-3, Caspase-Glo 3/7 luminescence, 60 min; shares compounds with UBC13 inh; inhibition, % at 20 µM; hit rate 4% among 1,400; AID 488856;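 active = mean inhibition across replicates above about 26%, limit read from the data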;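 note: plate controls were DMSO with caspase-3 for no effect and DMSO wells lacking enzyme for full effect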
# UBC13 conf: human UBC13 polyubiquitin inhibition, confirmed; shares compounds with UBC13 inh; UBC13 polyubiquitination, TR-FRET, biochemical; inhibition, % at 10 µM; hit rate 68% among 1,400; AID 488859; in the data active = inhibition above about 45%; inconclusive = no clear call, values can overlap the other calls
# Active calls of the source: *; i = inactive; u = inconclusive; x = not tested or not shown. A selection: hits, their analogues and other compounds. The true share with any hit is near 2.3%.
SMILES,Fh CTSL1 inh,UBC13 inh,PP5 inh,PP1 inh,UCH37 DUB inh,PREPL inhibitor,Casp3 UBC13 ctr,UBC13 conf
COc1ccc(-c2cn(CCO)c(CCN)n2)cc1,-3.8,-2.1,1.3,-1.2,-2.0,3.5,x,x
O=C(NN=C1C2CC3CC(C2)CC1C3)c1ccncc1,0.0,-3.1,0.8,-3.5,2.0,2.8,x,x
CC1(C)Cc2c(sc(NC(=O)C(=O)NCCCN3CCOCC3)c2C(N)=O)CO1,0.2,83.3*,0.0,-4.3,6.3,-3.1,0.4,105.5*
CCOc1cc(N2CCOCC2)c(OCC)cc1NC(=O)CN1CCC(Cc2ccccc2)CC1,4.2,-3.7,3.3,-7.7,2.6,13.5,x,x
O=[N+]([O-])c1ccc2[nH]c(O)c(N=NC(=S)NCC3CCCO3)c2c1 (stereo not drawn),3.4,91.3*,-0.7,0.5,3.0,9.2,3.5,94.4*
CN(C)/N=C/c1cc([N+](=O)[O-])ccc1O,3.0,-14.7,0.6,-1.4,x,-0.1,x,x
CCN1CCN(C(=O)c2cc(-c3ccc(Cl)s3)nc3ccccc23)CC1,x,25.3,x,x,-461.3,x,x,x
O=C(Nc1ccccn1)c1cc(-c2ccc(Cl)s2)nc2ccccc12,x,47.3*,3.9,2.3,-90.5,4.9,1.3,u
CC(=O)NC(c1cccs1)c1cc(Cl)c2ccccc2c1O (stereo not drawn),x,71.2*,1.6,-1.0,-4.1,11.1,-1.6,57.9*
COc1cccc(-c2nnc3n2N=C(c2cc(OC)ccc2OC)CS3)c1,2.8,55.5*,1.0,4.9,4.5,-1.8,-2.8,47.6*
CN(C)CCCNC(=S)NCC(c1ccc(Cl)cc1Cl)c1c[nH]c2ccccc12 (stereo not drawn),0.8,60.1*,5.9,4.9,x,39.2,2.5,88.0*
COCCn1c(-c2ccc(OC)cc2)cnc1N,-3.1,7.8,0.4,2.4,-4.4,17.1,x,x
CCn1c(=O)c2cc(C(=O)NCCN(C)C)sc2c2ccccc21,1.6,46.0*,0.1,-2.5,-274.5,-1.2,-0.6,35.2
CC(=O)N1CCN(c2ccccc2NC(=O)COc2ccc(Cl)cc2Cl)CC1,-1.1,0.0,3.0,2.9,4.6,14.9,x,x
CCOc1cc(N2CCOCC2)c(OCC)cc1NC(=O)COC(=O)CCOc1ccc(C(C)(C)C)cc1,6.5,-4.1,-0.3,-3.1,0.6,6.2,x,x
CCC(OCC(O)CN1CCN(CCN2C(=O)c3cccc4cccc(c34)C2=O)CC1)c1ccccc1 (stereo not drawn),2.2,81.8*,1.5,2.1,-1.1,-11.2,3.7,97.0*
CCOc1cc(C=NO)cc(Br)c1OC,x,x,x,x,2.3,x,x,x
COc1ccc(C=NNC(=O)CN(C)S(=O)(=O)c2ccc(NC(C)=O)cc2)cc1,x,x,x,x,3.1,x,x,x
CCOC(=O)c1ccc(NC(=O)c2nc[nH]c2C(=O)N[C@H](C)c2ccccc2)cc1,3.6,70.3*,6.0,0.5,2.5,-1.1,-3.4,34.2
Cc1ccc(OCCCC(=O)Nc2ccc(S(=O)(=O)N3CCOCC3)cc2)cc1,x,56.0*,3.0,-0.9,1.3,4.1,-2.6,37.0
Cc1ccc(NC(=O)CS(=O)CC(=O)NCCCc2ccccc2)cc1Cl (stereo not drawn),6.3,64.9*,0.4,-3.0,5.7,-10.9,2.7,73.3*
N#C/C(=C\c1ccncc1)c1nc2ccccc2o1,1.2,1.2,2.3,-3.1,-165.6,11.7,x,x
CCCN1C(=O)SC(CC(=O)Nc2ccc(C)cc2)C1=O (stereo not drawn),2.8,5.1,-2.0,1.1,3.0,3.9,x,x
CN1CCC(N(C)C(=O)/C=C/c2cn(-c3ccccc3)nc2-c2cccs2)CC1,-3.3,45.7*,1.7,3.0,-85.3,-29.5,-0.4,44.0
COc1ccc(-c2cc(=O)c3c(O)cc(O)cc3o2)cc1,7.2,-2.1,-3.1,1.4,2.2,-91.7,x,x
SMILES,Fh CTSL1 inh,UBC13 inh,PP5 inh,PP1 inh,UCH37 DUB inh,PREPL inhibitor,Casp3 UBC13 ctr,UBC13 conf
C=CCc1ccccc1OCC(O)CN1CCN(CCN2C(=O)c3cccc4cccc(c34)C2=O)CC1 (stereo not drawn),1.3,59.0*,3.8,6.6,-1.8,10.0,-4.3,96.8*
Cc1nc(N)sc1C(=O)NN=Cc1c[nH]c2ccccc12,x,x,x,x,8.6,x,x,x
O=C(Cn1nc(-c2nn(CC(=O)c3ccccc3)c3[n+]2CCCCC3)[n+]2c1CCCCC2)c1ccccc1,1.2,78.1*,-1.0,-0.8,3.1,39.4,1.8,13.2
ON=Cc1cn(-c2ccccc2)nc1-c1ccccc1,x,x,x,x,5.9,x,x,x
COc1ccc(OC)c(C=NNC(=O)c2ccc(=O)n(C)c2)c1,x,x,x,x,-36.4,x,x,x
O=C(NN=Cc1cccc2nccnc12)c1ccccc1O,x,x,x,x,8.2,x,x,x
CCN(CC)CCCNc1nc2cc(OC)c(OC)cc2c2nc(-c3ccccc3)nn12,-3.3,54.6*,3.6,-1.3,-59.6,16.8,-1.1,45.4*
Cc1nc(N)sc1C(=O)NN=Cc1ccc([N+](=O)[O-])cc1,x,x,x,x,4.5,x,x,x
Cc1ccccc1NC(=O)C1CCC(=O)N1 (stereo not drawn),-3.8,-9.5,0.2,1.6,0.3,-4.6,x,x
Cc1ncc(S(=O)(=O)c2ccc(Cl)cc2)c(N)n1,-8.3,45.0*,1.9,-6.0,3.7,2.3,-1.4,49.1*
C[C@@H](O)C1NC(=O)[C@H](CCCCN)NC(=O)c2cc([N+](=O)[O-])cc(F)c2NCCCC[C@@H](C(N)=O)NC1=O (stereo partly drawn),14.8,95.8*,1.3,0.8,4.8,20.1,-0.4,100.9*
O=C(Nc1ccc(F)cc1)C1CCCO1 (stereo not drawn),-3.5,-5.9,0.7,-4.0,1.1,-3.8,x,x
CC(C)C(=O)Nc1ccc(-c2nnc(-c3ccccc3)o2)cc1,x,10.9,x,x,-68.6,x,x,x
COc1ccc2c(c1[N+](=O)[O-])CCCC2=NOC(=O)c1ccccc1SC,x,x,x,x,2.0,x,x,x
O=C(CCCOc1ccccc1)Nc1ccc(S(=O)(=O)N2CCOCC2)cc1,-3.5,-4.5,2.0,-5.0,0.7,-5.9,x,x
Cc1nc2sccn2c(=O)c1CCN1CCC(=C(c2ccc(F)cc2)c2ccc(F)cc2)CC1,3.2,45.3*,6.8,-1.2,1.3,1.8,-1.4,22.2
O=C(NN=Cc1cccc(Cl)c1)c1ccc(Cn2cccn2)o1,x,x,x,x,1.3,x,x,x
COc1cc(C=NNC(=O)C[n+]2ccccc2)cc(OC)c1OC(C)=O,x,x,x,x,-0.2,x,x,x
CC(=NOCC(=O)O)c1ccc(Cl)cc1,x,x,x,x,3.3,x,x,x
Cn1c(=O)[nH]c(=O)c2c1nc(NN=C/C(Br)=C/c1ccccc1)n2CCO,x,x,x,x,1.6,x,x,x
COc1cccc(NC(=O)CSc2nc3ccccc3c(=O)n2CCCC(=O)NCCCN2CCOCC2)c1,3.1,61.0*,2.9,3.2,0.2,-7.7,-2.8,78.6*
CC(C)c1nnc(NC(=O)c2nc(S(=O)(=O)Cc3ccc(F)cc3)ncc2Cl)s1,5.0,39.4,1.2,5.8,x,4.6,x,x
S=c1[nH]nc(-c2ccccn2)n1N=Cc1ccc(Br)s1,x,x,x,x,3.2,x,x,x

# Bioassay records: PubChem BioAssay, several laboratories
